Data: ChEMBL document CHEMBL1275420, “Transfer of embB codon 306 mutations into clinical Mycobacterium tuberculosis strains alters susceptibility to ethambutol, isoniazid, and rifampin” (2008)
≈ marks a conversion by molar mass, not a printed value. Calls of active or inactive are those of the source. The rule behind the calls is not given here.

Experiments:
[1] = system: Mycobacterium tuberculosis; assay: Antimycobacterial activity against isoniazid, rifampin, ethambutol resistant Mycobacterium tuberculosis isolate NJT5310 expressing embB codon 306 ATG-ATA mutant at 37 degC after 3 to 4 weeks by radiometric Bactec 460TB method; assay type: functional
[2] = system: Mycobacterium tuberculosis; assay: Antimycobacterial activity against Mycobacterium tuberculosis isolate NJT210 expressing embB codon 306 CTG-ATG mutant at 37 degC after 10 to 11 days by radiometric Bactec 460TB method; assay type: functional
[3] = system: Mycobacterium tuberculosis; assay: Antimycobacterial activity against ethambutol resistant Mycobacterium tuberculosis isolate NJT210EMB-R-C1 assessed as bacterial colony formation at 37 degC after 10 to 11 days by radiometric Bactec 460TB method; assay type: functional
[4] = system: Mycobacterium tuberculosis; assay: Antimycobacterial activity against Mycobacterium tuberculosis isolate NJT210 expressing embB codon 306 ATA mutant at 37 degC after 10 to 11 days by radiometric Bactec 460TB method; assay type: functional
[5] = system: Mycobacterium tuberculosis; assay: Antimycobacterial activity against Mycobacterium tuberculosis isolate NJT210 expressing embB codon 306 CTG mutant at 37 degC after 10 to 11 days by radiometric Bactec 460TB method; assay type: functional
[6] = system: Mycobacterium tuberculosis; assay: Antimycobacterial activity against Mycobacterium tuberculosis isolate NJT210 expressing embB codon 306 ATC-ATG mutant at 37 degC after 10 to 11 days by radiometric Bactec 460TB method; assay type: functional
[7] = system: Mycobacterium tuberculosis; assay: Antimycobacterial activity against isoniazid, rifampin, ethambutol resistant Mycobacterium tuberculosis isolate 5310 at 37 degC after 3 to 4 weeks by radiometric Bactec 460TB method; assay type: functional
[8] = system: Mycobacterium tuberculosis; assay: Antimycobacterial activity against isoniazid, rifampin, ethambutol resistant Mycobacterium tuberculosis isolate NJT5310 expressing embB codon 306 ATG-GTG mutant at 37 degC after 3 to 4 weeks by radiometric Bactec 460TB method; assay type: functional
[9] = system: Mycobacterium tuberculosis; assay: Antimycobacterial activity against Mycobacterium tuberculosis isolate NJT210 expressing embB codon 306 GTG mutant at 37 degC after 10 to 11 days by radiometric Bactec 460TB method; assay type: functional
[10] = system: Mycobacterium tuberculosis; assay: Antimycobacterial activity against isoniazid, rifampin, ethambutol resistant Mycobacterium tuberculosis isolate NJT5310 expressing embB codon 306 ATG-ATC mutant at 37 degC after 3 to 4 weeks by radiometric Bactec 460TB method; assay type: functional
[11] = system: Mycobacterium tuberculosis; assay: Antimycobacterial activity against rifampin, ethambutol resistant Mycobacterium tuberculosis isolate NJT30167 expressing embB codon 306 ATG mutant at 37 degC after 3 to 4 weeks by radiometric Bactec 460TB method; assay type: functional
[12] = system: Mycobacterium tuberculosis; assay: Antimycobacterial activity against rifampin, ethambutol resistant Mycobacterium tuberculosis isolate A2558 at 37 degC after 3 to 4 weeks by radiometric Bactec 460TB method; assay type: functional
[13] = system: Mycobacterium tuberculosis; assay: Antimycobacterial activity against isoniazid, rifampin, ethambutol resistant Mycobacterium tuberculosis isolate NJT5310 expressing embB codon 306 ATG-CTG mutant at 37 degC after 3 to 4 weeks by radiometric Bactec 460TB method; assay type: functional
[14] = system: Mycobacterium tuberculosis; assay: Antimycobacterial activity against rifampin, ethambutol resistant Mycobacterium tuberculosis isolate 30167 at 37 degC after 3 to 4 weeks by radiometric Bactec 460TB method; assay type: functional
[15] = system: Mycobacterium tuberculosis; assay: Antimycobacterial activity against Mycobacterium tuberculosis isolate NJT210 expressing embB codon 306 ATC mutant at 37 degC after 10 to 11 days by radiometric Bactec 460TB method; assay type: functional
[16] = system: Mycobacterium tuberculosis; assay: Antimycobacterial activity against ethambutol resistant Mycobacterium tuberculosis isolate NJT210EMB-R-C3 assessed as bacterial colony formation at 37 degC after 10 to 11 days by radiometric Bactec 460TB method; assay type: functional
[17] = system: Mycobacterium tuberculosis; assay: Antimycobacterial activity against rifampin, ethambutol resistant Mycobacterium tuberculosis isolate 5041 at 37 degC after 3 to 4 weeks by radiometric Bactec 460TB method; assay type: functional
[18] = system: Mycobacterium tuberculosis; assay: Antimycobacterial activity against ethambutol resistant Mycobacterium tuberculosis isolate NJT210EMB-R-C2 assessed as bacterial colony formation at 37 degC after 10 to 11 days by radiometric Bactec 460TB method; assay type: functional
[19] = system: Mycobacterium tuberculosis; assay: Antimycobacterial activity against isoniazid, rifampin, ethambutol resistant Mycobacterium tuberculosis isolate NJT5310 expressing embB codon 306 ATG mutant at 37 degC after 3 to 4 weeks by radiometric Bactec 460TB method; assay type: functional
[20] = system: Mycobacterium tuberculosis; assay: Antimycobacterial activity against Mycobacterium tuberculosis isolate NJT210 expressing embB codon 306 CTG mutant assessed as bacterial growth rate at 0.03 ug/ml by radiometric Bactec 460TB method; assay type: functional, organism-based
How it was run: (§1)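 Sub-MIC growth curves in Bactec 12B vials with isoniazid (strain 210 vs NJT210CTG also rifampin) at several sub-MIC levels. The daily growth index was followed. No-drug controls were inoculated at 1:100 dilution. Values are means and standard deviations of three independent experiments.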

[21] = system: Mycobacterium tuberculosis; assay: Antimycobacterial activity against Mycobacterium tuberculosis isolate NJT210 expressing embB codon 306 CTG mutant assessed as bacterial growth rate at 0.04 ug/ml by radiometric Bactec 460TB method; assay type: functional, organism-based; how it was run: as §1
[22] = system: Mycobacterium tuberculosis; assay: Antimycobacterial activity against ethambutol-susceptible and rifampin-resistant Mycobacterium tuberculosis isolate NJT30167 expressing embB codon 306 ATG assessed as bacterial growth rate at sub MIC compound concentration by radiometric Bactec 460TB method; assay type: functional, organism-based; how it was run: as §1

| SMILES | MIC [1] [µg/mL] | MIC [2] [µg/mL] | MIC [3] [µg/mL] | MIC [4] [µg/mL] | MIC [5] [µg/mL] | MIC [6] [µg/mL] | MIC [7] [µg/mL] | MIC [8] [µg/mL] | MIC [9] [µg/mL] | MIC [10] [µg/mL] | MIC [11] [µg/mL] | MIC [13] [µg/mL] | MIC [14] [µg/mL] | MIC [15] [µg/mL] | MIC [16] [µg/mL] | MIC [18] [µg/mL] | MIC [19] [µg/mL] | Activity [21] | further results |
| --- | --- | --- | --- | --- | --- | --- | --- | --- | --- | --- | --- | --- | --- | --- | --- | --- | --- | --- | --- |
| CC[C@@H](CO)NCCN[C@@H](CC)CO [ETHAMBUTOL] | 16 (≈ 78.3 µM) | 2 (≈ 9.79 µM) | 14 (≈ 68.5 µM) | 7 (≈ 34.3 µM) | 8.5 (≈ 41.6 µM) | 2 (≈ 9.79 µM) | 28 (≈ 137 µM) | 28 (≈ 137 µM) | 14 (≈ 68.5 µM) | 16 (≈ 78.3 µM) | 3 (≈ 14.7 µM) | 20 (≈ 97.9 µM) | 20 (≈ 97.9 µM) | 7 (≈ 34.3 µM) | 8 (≈ 39.2 µM) | 14 (≈ 68.5 µM) | 3 (≈ 14.7 µM) | – | MIC [12]: 5 µg/mL (≈ 24.5 µM); MIC [17]: 8 µg/mL (≈ 39.2 µM) |
| NNC(=O)c1ccncc1 [ISONIAZID] | 2.5 (≈ 18.2 µM) | 0.05 (≈ 0.365 µM) | 0.05 (≈ 0.365 µM) | 0.05 (≈ 0.365 µM) | 0.05 (≈ 0.365 µM) | 0.05 (≈ 0.365 µM) | 2.5 (≈ 18.2 µM) | 2.5 (≈ 18.2 µM) | 0.05 (≈ 0.365 µM) | 2.5 (≈ 18.2 µM) | 0.07 (≈ 0.51 µM) | 2.5 (≈ 18.2 µM) | 0.07 (≈ 0.51 µM) | 0.05 (≈ 0.365 µM) | 0.05 (≈ 0.365 µM) | 0.05 (≈ 0.365 µM) | 2.5 (≈ 18.2 µM) | inactive | Activity [20]: inactive; Activity [22]: Active |
| CO[C@H]1/C=C/O[C@@]2(C)Oc3c(C)c(O)c4c(O)c(c(/C=N/N5CCN(C)CC5)c(O)c4c3C2=O)NC(=O)/C(C)=C\C=C\[C@H](C)[C@H](O)[C@@H](C)[C@@H](O)[C@@H](C)[C@H](OC(C)=O)[C@@H]1C [RIFAMPIN] | >240 | 0.05 (≈ 0.0608 µM) | 0.05 (≈ 0.0608 µM) | 0.05 (≈ 0.0608 µM) | 0.05 (≈ 0.0608 µM) | 0.05 (≈ 0.0608 µM) | > 240 | >240 | 0.05 (≈ 0.0608 µM) | >240 | >240 | >240 | > 240 | 0.05 (≈ 0.0608 µM) | 0.05 (≈ 0.0608 µM) | 0.05 (≈ 0.0608 µM) | >240 | inactive | – |
